{"source": "ChEMBL document CHEMBL4376888", "about": "“Discovery of Potent, Selective, and Direct Acid Sphingomyelinase Inhibitors with Antidepressant Activity” (J Med Chem, 2020)", "key": {"[1]": {"biological_target": "T1, Sphingomyelin phosphodiesterase 2 (Homo sapiens) (UniProt O60906)", "T1 sequence (whole entry)": "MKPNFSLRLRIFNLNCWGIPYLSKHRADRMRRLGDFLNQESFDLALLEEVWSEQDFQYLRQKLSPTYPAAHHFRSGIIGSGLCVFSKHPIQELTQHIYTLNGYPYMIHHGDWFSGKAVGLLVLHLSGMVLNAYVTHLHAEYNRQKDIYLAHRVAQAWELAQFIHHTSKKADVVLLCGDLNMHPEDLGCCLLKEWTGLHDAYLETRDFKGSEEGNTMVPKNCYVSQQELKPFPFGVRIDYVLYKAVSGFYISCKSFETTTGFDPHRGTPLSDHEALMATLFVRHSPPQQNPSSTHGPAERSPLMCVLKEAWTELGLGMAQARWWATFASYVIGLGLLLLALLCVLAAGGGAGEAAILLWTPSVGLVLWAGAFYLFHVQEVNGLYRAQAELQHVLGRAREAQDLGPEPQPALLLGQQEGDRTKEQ", "experiment": "Inhibition of neutral sphingomyelinase (unknown origin) at 100 uM using NBD-sphingomyelin as substrate after 30 mins by fluorescence based assay", "method_in_brief": "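Neutral sphingomyelinase assay run as the ASM cell-extract assay (NBD-sphingomyelin, 37 °C, 30 min, chloroform/methanol extraction, TLC, NBD-ceramide fluorescence). Buffer was 200 mM Tris-HCl pH 7.4 with 10 mM MgCl2 and 10 mM dithiothreitol. Tested at 100 μM.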"}, "NIH3T3": {"system": "NIH3T3", "experiment": "Cytotoxicity against mouse NIH/3T3 cells assessed as reduction in cell viability after 24 hrs by MTT assay", "assay_type": "cell-based", "settings": "Mus musculus, NIH3T3, 24 h", "method_in_brief": "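NIH3T3 cells in DMEM with 10 % FBS at 37 °C, 5 % CO₂, grown overnight, then inhibitor added for 24 h; viability read by MTT.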"}, "[2]": {"experiment": "Ratio of drug uptake in Sprague-Dawley rat brain to plasma at 48 mg/kg, ip after 4 hrs by LC-MS/MS analysis", "assay_type": "ADME, organism-based", "settings": "read-out: BPR", "method_in_brief": "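Nine female SD rats, three per time point, single ip dose of 48 mg/Kg. At 0.5, 2 and 4 h rats were anesthetized with CO2. Heart blood was taken into EDTA-K2 and centrifuged 1500 g, 10 min, for plasma. Brain was weighed and homogenized 1:5 in 20% methanol-water. LC-MS/MS on a C18 column. Mean of 3.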"}, "Rattus norvegicus [3]": {"system": "Rattus norvegicus", "experiment": "Reversal of reserpine-induced inhibition of neurogenesis in ip dosed Sprague-Dawley rat hippocampus administered twice daily for 2 weeks by EDU-incorporation assay", "assay_type": "functional, organism-based", "method_in_brief": "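Rats given EDU 8 mg/kg twice in 1 day and sacrificed 96 h later. Brains shock-frozen and sectioned, washed with 2 mg/mL glycine and PBS, stained with 1X Click-iT solution for 30 min, washed with 0.5% Triton X-100. Counterstained with 1X Hoechst 33342 for 30 min, then imaged by fluorescence microscopy. n=5.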"}, "Rattus norvegicus [4]": {"system": "Rattus norvegicus", "experiment": "Antidepressant activity in Sprague-Dawley rat model of reserpine-induced depression assessed as increase in frequency of upright at 6 to 24 mg/kg, ip administered twice daily for 2 weeks measured for 5 mins by open field test", "assay_type": "functional, organism-based", "method_in_brief": "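Female SD rats (6-8 weeks, 200 g) given reserpine 4 mg/Kg ip daily to induce depression; test agent in 5% DMSO, 2% Tween 80, 5% glucose, ip twice daily for two weeks. Open field: 100×100 cm box, 25 squares, walls about 42 cm, tested 7:30–12:00. Rat placed in central square; centre time, grid crossings, rearing and grooming recorded over 5 min. n=8, mean ± SD.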"}}, "note": "Active and inactive are the calls of the source. The rule behind the calls is not given here."}
{"smiles": "O=C(NO)c1cc(OCc2ccc(-c3ccc(Cl)cc3)cc2)no1", "values": [{"measurement": "inhibition", "setting": "[1]", "result": "inactive"}, {"measurement": "IC50", "setting": "NIH3T3", "result": 161, "unit": "µM"}, {"measurement": "Kp at 4 h", "setting": "[2]", "result": 9.55}, {"measurement": "Activity", "setting": "Rattus norvegicus [3]", "result": "Dose-dependent effect"}, {"measurement": "Activity", "setting": "Rattus norvegicus [4]", "result": "Active"}]}
